Activity calls are given as the source filed them. No cut-off for these calls is given here.
Experiments:
[1] = test system: HL-60; assay: Cytotoxicity against human HL60 cells assessed as cell survival after 72 hrs by clonogenic assay; type: functional, cell-based; conditions: HL-60, 72 h
In short: (§1)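 Cells were kept in RPMI 1640 with 10% heat-inactivated FBS at 37 °C and 6% CO₂. They were plated at 1000–5000 cells/well and exposed to 0–3 nM test agent for 72 h. Medium was then replaced and colonies grew for 7–10 days in total after plating. Colonies were fixed and stained with 0.2% crystal violet in 10% formalin/PBS, then counted. Surviving fraction = colonies in treated wells / colonies in control wells; IC₅₀ was taken from this.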

[2] = Cytotoxicity against human NAMALWA cells assessed as cell survival after 72 hrs by clonogenic assay; type: functional, cell-based; conditions: NAMALVA; in short: as §1
[3] = test system: Ramos; assay: Cytotoxicity against human Ramos cells assessed as cell survival after 72 hrs by clonogenic assay; type: functional, cell-based; in short: as §1
[4] = Solubility in DMSO at 1.5 mg sonicated for 45 mins followed by centrifugation for 45 mins by UV/Vis spectroscopy; type: physicochemical; conditions: 0.75 h
In short: (§2)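 Solid compound (~1.5 mg) in the stated solvent was sonicated 45 min, then centrifuged at 1400g for 45 min. The supernatant concentration was read by UV/vis at 340 nm, using ε = 41500 M⁻¹ cm⁻¹ for the free phenols and 34500 M⁻¹ cm⁻¹ for the phosphate prodrugs (pH 7.0 values).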

[5] = Solubility in methanol at 1.5 mg sonicated for 45 mins followed by centrifugation for 45 mins by UV/Vis spectroscopy; type: physicochemical; conditions: 0.75 h; in short: as §2
[6] = Solubility in DMF at 1.5 mg sonicated for 45 mins followed by centrifugation for 45 mins by UV/Vis spectroscopy; type: physicochemical; conditions: 0.75 h; in short: as §2
[7] = Solubility in ethanol at 1.5 mg sonicated for 45 mins followed by centrifugation for 45 mins by UV/Vis spectroscopy; type: physicochemical; conditions: 0.75 h; in short: as §2
[8] = Solubility in dichloromethane at 1.5 mg sonicated for 45 mins followed by centrifugation for 45 mins by UV/Vis spectroscopy; type: physicochemical; conditions: 0.75 h
[9] = Solubility in chloroform at 1.5 mg sonicated for 45 mins followed by centrifugation for 45 mins by UV/Vis spectroscopy; type: physicochemical; conditions: 0.75 h; in short: as §2
[10] = Solubility in water at 1.5 mg sonicated for 45 mins followed by centrifugation for 45 mins by UV/Vis spectroscopy; type: physicochemical; conditions: 0.75 h; in short: as §2
[11] = Solubility in hexane at 1.5 mg sonicated for 45 mins followed by centrifugation for 45 mins by UV/Vis spectroscopy; type: physicochemical; conditions: 0.75 h; in short: as §2
[12] = Solubility in toluene at 1.5 mg sonicated for 45 mins followed by centrifugation for 45 mins by UV/Vis spectroscopy; type: physicochemical; conditions: 0.75 h; in short: as §2
[13] = Solubility in DMA at 1.5 mg sonicated for 45 mins followed by centrifugation for 45 mins by UV/Vis spectroscopy; type: physicochemical; conditions: 0.75 h; in short: as §2
[14] = Solubility in ethyl acetate at 1.5 mg sonicated for 45 mins followed by centrifugation for 45 mins by UV/Vis spectroscopy; type: physicochemical; conditions: 0.75 h; in short: as §2
[15] = Prodrug activation assessed as enzyme-mediated compound dephosphorylation in presence of bovine kidney alkaline phosphatase P4653 at pH 7.4 by HPLC; conditions: cattle, isolated protein
[16] = Prodrug activation assessed as enzyme-mediated compound dephosphorylation in presence of canine intestine alkaline phosphatase P8639 at pH 7.4 by HPLC; conditions: dog, isolated protein
[17] = Prodrug activation assessed as enzyme-mediated compound dephosphorylation in presence of bovine intestinal mucosa alkaline phosphatase P7640 at pH 7.4 by HPLC; conditions: cattle, isolated protein
[18] = Prodrug activation assessed as enzyme-mediated compound dephosphorylation in presence of bovine liver alkaline phosphatase P7034 at pH 7.4 by HPLC; conditions: cattle, isolated protein
[19] = Prodrug activation assessed as enzyme-mediated compound dephosphorylation in presence of wheat germ acid phosphatase Sigma P3627 at pH 7.4 by HPLC; conditions: isolated protein
[20] = Prodrug activation assessed as enzyme-mediated compound dephosphorylation in presence of rabbit intestine alkaline phosphatase P2256 at pH 7.4 by HPLC; conditions: isolated protein
[21] = Prodrug activation assessed as enzyme-mediated compound dephosphorylation in presence of calf intestine mucosa alkaline phosphatase P79390 at pH 7.4 by HPLC; conditions: cattle, isolated protein
[22] = Solubility in water containing 5% dioxane at 1.5 mg sonicated for 45 mins followed by centrifugation for 45 mins by UV/Vis spectroscopy; type: physicochemical; conditions: 0.75 h
[23] = Prodrug activation assessed as enzyme-mediated compound dephosphorylation in presence of porcine kidney alkaline phosphatase P4439 at pH 7.4 by HPLC; conditions: pig, isolated protein
[24] = Solubility in water containing 5% DMSO at 1.5 mg sonicated for 45 mins followed by centrifugation for 45 mins by UV/Vis spectroscopy; type: physicochemical; conditions: 0.75 h
[25] = Prodrug activation assessed as enzyme-mediated compound dephosphorylation in presence of human placenta alkaline phosphatase from P3895 at pH 7.4 by HPLC; conditions: isolated protein
[26] = Solubility in water containing 5% DMA at 1.5 mg sonicated for 45 mins followed by centrifugation for 45 mins by UV/Vis spectroscopy; type: physicochemical; conditions: 0.75 h
[27] = Solubility in water containing 5% acetone at 1.5 mg sonicated for 45 mins followed by centrifugation for 45 mins by UV/Vis spectroscopy; type: physicochemical; conditions: 0.75 h
[28] = test system: Ramos; assay: Antitumor activity against human Ramos cells xenografted in CB17 SCID mouse assessed as reduction in tumor growth rate at 75 ug/kg, iv dosed as qdx5 regime starting 7 days post xenograft; type: functional, organism-based
In short: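 Female CB 17 SCID mice, five weeks old, were given Ramos cells subcutaneously under the right shoulder (5 × 10⁶ cells/mouse in 0.1 mL serum-free medium). Tumors grew 7 days to about 100 mm³. Mice were randomized, six per group. Dosing was 75 μg/kg (drug basis) qd ×5, given intravenously, with phosphate-buffered saline as vehicle control. Tumors were measured in three dimensions twice weekly, with volume = ½(l×w×h); body weight was also taken twice weekly.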

[29] = Solubility in water containing 5% DMF at 1.5 mg sonicated for 45 mins followed by centrifugation for 45 mins by UV/Vis spectroscopy; type: physicochemical; conditions: 0.75 h
[30] = Prodrug activation assessed as enzyme-mediated compound dephosphorylation in presence of calf intestine alkaline phosphatase P7923 at pH 7.4 by HPLC; conditions: cattle, isolated protein
[31] = Prodrug activation assessed as enzyme-mediated compound dephosphorylation in presence of bovine alkaline phosphatase P8361 at pH 7.4 by HPLC; conditions: cattle, isolated protein
[32] = Stability of the compound in 5 % DMA assessed as cyclopropyl ring formation incubated for 1 yr at room temperature at pH 7 by HPLC analysis; type: physicochemical; conditions: buffer, pH 7, 8766 h
In short: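 Phosphate prodrug is stored for one year at room temperature in phosphate buffer containing 5% DMA at pH ~7. Conversion to the ring-closed cyclopropyl form is monitored by HPLC.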

[33] = Prodrug activation assessed as enzyme-mediated compound dephosphorylation in presence of human semen prostatic acid phosphatase P1649 at pH 7.4 by HPLC; conditions: isolated protein
[34] = Prodrug activation assessed as enzyme-mediated compound dephosphorylation in presence of porcine intestine mucosa alkaline phosphatase P4002 at pH 7.4 by HPLC; conditions: pig, isolated protein
[35] = Prodrug activation assessed as enzyme-mediated compound dephosphorylation in presence of bovine semen prostatic acid phosphatase P3147 at pH 7.4 by HPLC; conditions: cattle, isolated protein
[36] = Solubility in water containing 5% THF at 1.5 mg sonicated for 45 mins followed by centrifugation for 45 mins by UV/Vis spectroscopy; type: physicochemical; conditions: 0.75 h

Nc1ccc2[nH]c(C(=O)Nc3ccc4[nH]c(C(=O)N5C[C@@H](CCl)c6c5cc(O)c5ccccc65)cc4c3)cc2c1
IC50 [1]: 30 pM
IC50 [2]: 5 pM

CSSCCC(=O)Nc1ccc2[nH]c(C(=O)Nc3ccc4[nH]c(C(=O)N5C[C@H]6CC67C5=CC(=O)c5ccccc57)cc4c3)cc2c1 (stereo partly specified)
IC50 [1]: 12 pM
IC50 [3]: 15 pM
IC50 [2]: 12 pM

O=C(CCSSc1ccccn1)Nc1ccc2[nH]c(C(=O)Nc3ccc4[nH]c(C(=O)N5C[C@@H](CCl)c6c5cc(O)c5ccccc65)cc4c3)cc2c1
solubility [4]: soluble
IC50 [1]: 50 pM
solubility [5]: Insoluble
solubility [6]: soluble
solubility [7]: Insoluble
solubility [8]: Insoluble
solubility [9]: Insoluble
solubility [10]: Insoluble
solubility [11]: Insoluble
solubility [12]: Insoluble
IC50 [3]: 50 pM
solubility [13]: soluble
IC50 [2]: 90 pM
solubility [14]: Insoluble

CC(=O)SCCC(=O)Nc1ccc2[nH]c(C(=O)Nc3ccc4[nH]c(C(=O)N5C[C@@H](CCl)c6c5cc(O)c5ccccc65)cc4c3)cc2c1
solubility [4]: soluble
IC50 [1]: 45 pM
solubility [5]: Insoluble
solubility [6]: soluble
solubility [7]: Insoluble
solubility [8]: Insoluble
solubility [9]: Insoluble
solubility [10]: Insoluble
solubility [11]: Insoluble
solubility [12]: Insoluble
IC50 [3]: 47 pM
solubility [13]: soluble
IC50 [2]: 20 pM
solubility [14]: Insoluble

O=C(Nc1ccc2[nH]c(C(=O)N3C[C@@H](CCl)c4c3cc(O)c3ccccc43)cc2c1)c1cc2cc([N+](=O)[O-])ccc2[nH]1
IC50 [1]: 7 pM
IC50 [2]: 5 pM

O=C(CCS)Nc1ccc2[nH]c(C(=O)Nc3ccc4[nH]c(C(=O)N5C[C@@H](CCl)c6c5cc(OP(=O)(O)O)c5ccccc65)cc4c3)cc2c1
Drug metabolism [15]: Active
Drug metabolism [16]: Active
Drug metabolism [17]: Active
Drug metabolism [18]: Active
solubility [4]: soluble
Drug metabolism [19]: Active
Drug metabolism [20]: Active
Drug metabolism [21]: Active
solubility [22]: soluble
solubility [5]: Insoluble
solubility [6]: soluble
solubility [7]: Insoluble
solubility [8]: Insoluble
solubility [9]: Insoluble
Drug metabolism [23]: Active
solubility [24]: soluble
solubility [10]: Insoluble
solubility [11]: Insoluble
solubility [12]: Insoluble
Drug metabolism [25]: Active
solubility [13]: soluble
solubility [26]: soluble
solubility [27]: soluble
Activity [28]: inactive
solubility [29]: soluble
Drug metabolism [30]: Active
Drug metabolism [31]: Active
Drug degradation [32]: 3%
Drug metabolism [33]: Active
Drug metabolism [34]: Active
Drug metabolism [35]: Active
solubility [36]: soluble
solubility [14]: Insoluble

CC(C)(S)CCC(=O)Nc1ccc2[nH]c(C(=O)Nc3ccc4[nH]c(C(=O)N5C[C@@H](CCl)c6c5cc(OP(=O)(O)O)c5ccccc65)cc4c3)cc2c1
Drug metabolism [15]: Active
Drug metabolism [16]: Active
Drug metabolism [17]: Active
Drug metabolism [18]: Active
solubility [4]: soluble
Drug metabolism [19]: Active
Drug metabolism [20]: Active
Drug metabolism [21]: Active
solubility [22]: soluble
solubility [5]: Insoluble
solubility [6]: soluble
solubility [7]: Insoluble
solubility [8]: Insoluble
solubility [9]: Insoluble
Drug metabolism [23]: Active
solubility [24]: soluble
solubility [10]: Insoluble
solubility [11]: Insoluble
solubility [12]: Insoluble
Drug metabolism [25]: Active
solubility [13]: soluble
solubility [26]: soluble
solubility [27]: soluble
Activity [28]: inactive
solubility [29]: soluble
Drug metabolism [30]: Active
Drug metabolism [31]: Active
Drug degradation [32]: 3%
Drug metabolism [33]: Active
Drug metabolism [34]: Active
Drug metabolism [35]: Active
solubility [36]: soluble
solubility [14]: Insoluble

Source: ChEMBL document CHEMBL2157989, “Synthesis and biological evaluation of antibody conjugates of phosphate prodrugs of cytotoxic DNA alkylators for the targeted treatment of cancer” (J Med Chem, 2012)
